Key:
[1] = biological target: T1, Muscarinic acetylcholine receptor M1 (Rattus norvegicus, UniProt P08482); test: Binding affinity towards Muscarinic acetylcholine receptor M1 using [3H]pirenzepine as radioligand was determined
T1 sequence (P08482 whole entry): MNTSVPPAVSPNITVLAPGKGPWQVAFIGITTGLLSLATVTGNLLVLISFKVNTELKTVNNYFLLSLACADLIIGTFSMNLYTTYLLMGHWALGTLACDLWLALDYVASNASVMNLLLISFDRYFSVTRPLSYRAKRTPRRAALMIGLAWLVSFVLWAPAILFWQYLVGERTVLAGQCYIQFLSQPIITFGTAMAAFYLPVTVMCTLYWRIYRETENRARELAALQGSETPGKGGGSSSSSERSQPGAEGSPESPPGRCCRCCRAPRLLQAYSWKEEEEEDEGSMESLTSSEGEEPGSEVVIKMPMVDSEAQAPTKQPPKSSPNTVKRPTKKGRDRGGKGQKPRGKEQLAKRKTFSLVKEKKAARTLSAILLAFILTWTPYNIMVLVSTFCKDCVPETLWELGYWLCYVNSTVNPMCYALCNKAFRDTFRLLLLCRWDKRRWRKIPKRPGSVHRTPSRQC
Method in brief: (§1)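 Radioligand displacement binding for SERT, NET and muscarinic receptors. Ki from at least three independent experiments, each run in triplicate.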

[2] = biological target: T2, Sodium-dependent dopamine transporter (Rattus norvegicus, UniProt P23977); test: In vitro potency for inhibiting [3H]- dopamine uptake was determined; type: functional
T2 sequence (P23977 whole entry): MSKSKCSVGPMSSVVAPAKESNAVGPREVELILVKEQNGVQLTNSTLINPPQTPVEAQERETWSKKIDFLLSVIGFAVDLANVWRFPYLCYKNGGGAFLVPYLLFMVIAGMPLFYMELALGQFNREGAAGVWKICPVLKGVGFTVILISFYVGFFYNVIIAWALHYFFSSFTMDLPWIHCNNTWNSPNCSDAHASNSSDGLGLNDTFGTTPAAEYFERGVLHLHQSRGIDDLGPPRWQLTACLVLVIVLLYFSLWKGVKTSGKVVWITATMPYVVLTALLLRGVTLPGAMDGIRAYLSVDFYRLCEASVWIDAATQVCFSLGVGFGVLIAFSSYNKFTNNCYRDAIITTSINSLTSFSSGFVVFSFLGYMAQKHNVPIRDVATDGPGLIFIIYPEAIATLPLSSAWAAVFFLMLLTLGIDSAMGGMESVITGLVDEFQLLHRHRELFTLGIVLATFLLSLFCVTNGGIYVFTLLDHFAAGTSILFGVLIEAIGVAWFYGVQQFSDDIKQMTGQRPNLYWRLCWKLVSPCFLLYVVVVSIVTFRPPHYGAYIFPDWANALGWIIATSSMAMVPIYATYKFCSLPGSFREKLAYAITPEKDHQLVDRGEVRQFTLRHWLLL
Method in brief: (§2)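 [3H]Dopamine uptake inhibition in rat brain synaptosomes, reported as IC50.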

[3] = biological target: Sodium-dependent serotonin transporter (Rattus norvegicus, UniProt P31652); test: Binding affinity towards serotonin transporter using [3H]citalopram as radioligand was determined; method in brief: as §1
Sequence of Sodium-dependent serotonin transporter (P31652 whole entry): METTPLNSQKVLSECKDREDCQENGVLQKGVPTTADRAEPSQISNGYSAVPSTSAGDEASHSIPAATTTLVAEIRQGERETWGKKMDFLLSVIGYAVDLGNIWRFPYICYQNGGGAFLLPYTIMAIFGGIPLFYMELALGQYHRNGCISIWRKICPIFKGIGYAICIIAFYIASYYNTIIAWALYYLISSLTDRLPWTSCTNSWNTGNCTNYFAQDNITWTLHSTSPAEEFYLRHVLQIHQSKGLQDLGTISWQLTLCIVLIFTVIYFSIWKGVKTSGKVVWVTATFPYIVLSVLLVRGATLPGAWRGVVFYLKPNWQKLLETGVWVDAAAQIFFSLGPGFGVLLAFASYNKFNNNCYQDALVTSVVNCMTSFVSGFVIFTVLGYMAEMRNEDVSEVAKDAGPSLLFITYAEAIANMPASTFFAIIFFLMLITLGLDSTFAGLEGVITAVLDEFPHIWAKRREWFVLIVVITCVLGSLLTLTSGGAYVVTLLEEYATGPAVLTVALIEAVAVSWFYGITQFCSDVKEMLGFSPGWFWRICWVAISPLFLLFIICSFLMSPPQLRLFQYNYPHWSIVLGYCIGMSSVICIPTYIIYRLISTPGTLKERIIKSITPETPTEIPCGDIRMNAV

[4] = biological target: Norepinephrine transporter (Rattus norvegicus, UniProt Q9WTR4); test: Binding affinity towards norepinephrine transporter using [3H]nisoxetine as radioligand was determined; method in brief: as §1
Sequence of Norepinephrine transporter (Q9WTR4 whole entry): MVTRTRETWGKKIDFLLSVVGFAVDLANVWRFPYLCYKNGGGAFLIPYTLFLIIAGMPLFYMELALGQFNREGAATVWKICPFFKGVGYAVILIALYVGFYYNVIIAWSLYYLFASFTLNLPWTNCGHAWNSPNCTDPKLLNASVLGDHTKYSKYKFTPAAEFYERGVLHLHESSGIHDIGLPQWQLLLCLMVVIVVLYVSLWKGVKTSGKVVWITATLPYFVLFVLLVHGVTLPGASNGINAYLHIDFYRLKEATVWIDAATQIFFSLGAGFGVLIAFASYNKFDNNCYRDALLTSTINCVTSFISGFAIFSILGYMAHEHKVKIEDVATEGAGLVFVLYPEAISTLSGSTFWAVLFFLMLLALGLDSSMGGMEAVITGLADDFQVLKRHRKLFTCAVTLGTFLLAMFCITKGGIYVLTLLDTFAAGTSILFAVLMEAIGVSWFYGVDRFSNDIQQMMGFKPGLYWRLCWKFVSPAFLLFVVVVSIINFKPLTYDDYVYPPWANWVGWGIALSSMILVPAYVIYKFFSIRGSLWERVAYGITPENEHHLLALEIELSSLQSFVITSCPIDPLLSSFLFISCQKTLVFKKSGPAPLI

[5] = biological target: T2, Sodium-dependent dopamine transporter; test: In vitro dopamine transporter binding affinity using [3H]WIN-35428 as radioligand was determined
[6] = biological target: T2, Sodium-dependent dopamine transporter; test: In vitro inhibitory activity of dopamine transporter using [3H]WIN-35428 as radioligand was determined
Method in brief: (§3)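 Rat brain DAT, radioligand displacement with [3H]WIN 35,428. Ki from at least three independent experiments, each run in triplicate.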

[7] = biological target: T2, Sodium-dependent dopamine transporter; test: Binding affinity towards dopamine transporter; method in brief: as §3
[8] = biological target: T2, Sodium-dependent dopamine transporter; test: In vitro potency for inhibiting [3H]- dopamine uptake in rat brain was determined; type: functional, tissue-based; method in brief: as §2

SMILES	IC50 [2] [nM]	Ki [4] [nM]	Ki [5] [nM]	other results
CN1C2CCC1[C@@H](C(=O)OCCc1ccc(N)cc1)[C@@H](OC(c1ccc(F)cc1)c1ccc(F)cc1)C2 (some centres undefined)	8	1340	36.7	Ki [1]: 263 nM; Ki [3]: 1500 nM
CN1C2CCC1[C@@H](C(=O)OCCc1ccc(N=[N+]=[N-])c(I)c1)[C@@H](c1ccc(Cl)c(Cl)c1)C2 (some centres undefined)	–	–	–	IC50 [6]: 14.5 nM
CN1C2CCC1[C@@H](C(=O)OCCc1ccc(N)c(I)c1)[C@@H](OC(c1ccc(F)cc1)c1ccc(F)cc1)C2 (some centres undefined)	–	–	42.3	–
CN1C2CCC1[C@@H](C(=O)OCCc1ccccc1)[C@@H](c1ccc(Cl)c(Cl)c1)C2 (some centres undefined)	–	–	10.9	Ki [7]: 100 nM; IC50 [8]: 3.2 nM
CN1C2CCC1[C@@H](C(=O)OCCc1ccc(N=[N+]=[N-])c(I)c1)[C@@H](OC(c1ccc(F)cc1)c1ccc(F)cc1)C2 (some centres undefined)	–	–	–	IC50 [6]: 210 nM
CN1C2CCC1[C@@H](C(=O)OCCc1ccc(N=C=S)cc1)[C@@H](OC(c1ccc(F)cc1)c1ccc(F)cc1)C2 (some centres undefined)	–	–	–	IC50 [6]: 537 nM
CN1C2CCC1[C@@H](C(=O)OCc1ccccc1)[C@@H](OC(c1ccc(F)cc1)c1ccc(F)cc1)C2 (single isomer, unassigned; (+))	–	2230	–	Ki [1]: 4380 nM; Ki [3]: 2040 nM
CC(C)OC(=O)[C@@H]1C2CCC(C[C@@H]1c1ccc(Cl)c(Cl)c1)N2C (some centres undefined)	–	–	17.9	Ki [7]: 100 nM; IC50 [8]: 2.7 nM
CCOC(=O)[C@@H]1C2CCC(C[C@@H]1OC(c1ccc(F)cc1)c1ccc(F)cc1)N2C (some centres undefined)	1.8	629	16.4	–
CN1C2CCC1[C@@H](C(=O)OCCc1ccccc1)[C@@H](OC(c1ccc(F)cc1)c1ccc(F)cc1)C2 (some centres undefined)	2.6	–	36.7	–
CN1C2CCC1[C@@H](C(=O)OCCc1ccccc1)[C@@H](OC(c1ccc(F)cc1)c1ccc(F)cc1)C2 (single isomer, unassigned; (+))	–	1030	–	Ki [1]: 354 nM; Ki [3]: 3160 nM
CN1C2CCC1[C@@H](C(=O)OCc1ccccc1)[C@@H](OC(c1ccc(F)cc1)c1ccc(F)cc1)C2 (some centres undefined)	2.2	–	48.4	–
CCOC(=O)[C@@H]1C2CCC(C[C@@H]1c1ccc(Cl)c(Cl)c1)N2C (some centres undefined)	–	–	5.54	Ki [7]: 100 nM; IC50 [8]: 1.9 nM
CN1C2CCC1[C@@H](C(=O)OCc1ccccc1)[C@@H](c1ccc(Cl)c(Cl)c1)C2 (some centres undefined)	–	–	34.7	Ki [7]: 100 nM; IC50 [8]: 19 nM
COC(=O)[C@@H]1C2CCC(C[C@@H]1c1ccc(Cl)c(Cl)c1)N2C (some centres undefined)	–	15.8	6.3	Ki [1]: 3140 nM; Ki [3]: 1.46 nM; Ki [7]: 100 nM; IC50 [8]: 1.4 nM
COC(=O)[C@@H]1C2CCC(C[C@@H]1OC(c1ccc(F)cc1)c1ccc(F)cc1)N2C (single isomer, unassigned; (+))	–	269	–	–
CC(C)OC(=O)[C@@H]1C2CCC(C[C@@H]1OC(c1ccc(F)cc1)c1ccc(F)cc1)N2C (some centres undefined)	6.2	–	30.3	–
COC(=O)[C@@H]1C2CCC(C[C@@H]1OC(c1ccc(F)cc1)c1ccc(F)cc1)N2C (some centres undefined)	1.5	–	–	–
CN1C2CCC1[C@@H](C(=O)OCCc1ccc([N+](=O)[O-])cc1)[C@@H](OC(c1ccc(F)cc1)c1ccc(F)cc1)C2 (some centres undefined)	3.3	–	97.7	–
CC(C)OC(=O)[C@@H]1C2CCC(C[C@@H]1OC(c1ccc(F)cc1)c1ccc(F)cc1)N2C (single isomer, unassigned; (+))	–	642	–	Ki [1]: 2680 nM; Ki [3]: 12000 nM
